Data: ChEMBL document CHEMBL4831490, “Silyl resveratrol derivatives as potential therapeutic agents for neurodegenerative and neurological diseases” (Eur J Med Chem, 2021)
Values after ≈ are worked out from the molar mass of the structure shown. Active and inactive are the calls of the source. No cut-off for these calls is given here.

Columns and labels:
[1] = Toxicity in 3hpf zebrafish AB embryo assessed as NOAEL measured 96 hpf; set-up: species or system Danio rerio; details: in vivo, 96 h
In short: (§1)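 Zebrafish AB embryos collected at 3 hpf, 20 per well, in E3 medium with graded compound concentrations. Incubated 28.5 °C for 93 h further (to 96 hpf), mortality scored. NOEC/LOEC defined by mortality above 20%. Controls: 0.1% DMSO, three replicates; DEAB at 5 concentrations.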

[2] = Toxicity in 3hpf zebrafish AB embryo assessed as median lethal dose measured 96 hpf; set-up: species or system Danio rerio; details: in vivo
In short: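 AB zebrafish embryos collected 3 hpf, 20 per well in E3 medium with graded compound concentrations, kept at 28.5 °C to 96 hpf. LC50 was fitted as a sigmoid to mortality. NOEC/LOEC used >20% mortality as the effect. Negative control was 0.1% DMSO in triplicate; DEAB (0.1 µM–1 mM) served as positive control.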

[3] = Toxicity in 3hpf zebrafish AB embryo assessed as LOAEL measured 96 hpf; set-up: species or system Danio rerio; details: in vivo, 96 h; in short: as §1
[4] = Stability of the compound in PBS buffer assessed as parent compound remaining measured after 72 hrs; format: physicochemical; details: read-out: Stability
In short: (§2)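 Compound incubated 72 h in PBS 1x (pH 7.4) or in SH-SY5Y culture medium; percentage of compound remaining determined.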

[5] = Stability of the compound in human SH-SY5Y cells assessed as parent compound remaining measured after 72 hrs; format: ADME; details: read-out: Stability; in short: as §2
SH-SY5Y [6] = assay: Neuroprotective activity against H2O2-induced oxidative stress in human SH-SY5Y cells assessed as increase in cell viability at 10 uM pretreated with H2O2 for 10 mins followed by compound treatment and measured after 24 hrs by MTT assay; format: functional, cell-based
SH-SY5Y [7] = assay: Cytotoxicity against human SH-SY5Y cells assessed as reduction in cell viability at 10 uM measured after 24 hrs by MTT assay relative to control; format: cell-based
In short: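 SH-SY5Y cells grown in DMEM-F12 with 10% iFBS on collagen-pretreated plates; 2 × 10⁴ cells per well, left 24 h before compound in DMSO (final 1% DMSO) at 1, 10 and 100 µM. Viability by MTT 24 h after addition; mean and SD of at least eight readings from various experiments.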

RAW264.7 [8] = assay: Antiinflammatory activity in mouse RAW 264.7 cells assessed as decrease in LPS-induced TNF-alpha production at 10 uM measured after 24 hrs by ELISA; format: functional, cell-based
In short: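 RAW 264.7 macrophages, 5 × 10⁵ per well, given compound at 10 µM then stimulated with LPS (final 100 ng/mL). TNF-α in supernatants after 24 h measured by ELISA with capture/biotinylated detection antibody pairs.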

Danio rerio = species on record: Danio rerio; assay: Neuroprotective activity against PTZ-induced neuronal damage in 5 dpf zebrafish AB larvae assessed as effect on AChE activity at 10 uM pretreated for 1 hr followed by removal of medium and subsequent addition of fresh medium containing PTZ and compounds measured after 6 hrs by Ellman's method; format: functional, organism-based; details: time 7.0 hrs
In short: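 Zebrafish AB larvae at 120 hpf, five per well, ten replicates, two independent experiments. Pretreated 1 h at 26 °C with compound (10 µM) in water with 0.1% DMSO, then after a media change kept 6 h at 26 °C with compound plus 5 mM PTZ. Physostigmine (20 µM) was the control inhibitor. Homogenate supernatant assayed by Ellman method; activity normalized to BCA protein, as % of control.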

[9] = Aqueous solubility of the compound; format: physicochemical
RAW264.7 [10] = assay: Antiinflammatory activity in mouse RAW 264.7 cells assessed as decrease in LPS-induced IL-6 production at 10 uM measured after 24 hrs by ELISA; format: functional, cell-based
In short: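 RAW 264.7 macrophages, 5 × 10⁵ per well, compound added then stimulated with LPS (final 100 ng/mL) or left unstimulated; IL-6 in supernatant measured after 24 h by sandwich ELISA with capture/biotinylated detection antibodies.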

RAW264.7 [11] = assay: Antiinflammatory activity in mouse RAW 264.7 cells assessed as inhibition of LPS-induced nitric oxide production at 10 uM measured after 24 hrs by Griess reagent assay; format: functional, cell-based
In short: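 NO in 24 h culture supernatants of LPS-stimulated RAW 264.7 cells (compound 10 µM, LPS final 100 ng/mL) estimated indirectly as nitrite concentration.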

[12] = Hydrolytic stability of the compound in mouse serum assessed as parent compound remaining measured after 24 hrs; format: ADME, cell-free; details: read-out: Stability
In short: (§3)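 Hydrolytic stability measured in mouse serum at 1 h and 24 h.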

Mus musculus [13] = assay: Neuroprotective activity in C57BL/6 mouse model of 3-NP-induced intoxication assessed as reduction in IL6 production at 20 mg/kg, ip by sandwich ELISA
Mus musculus [14] = assay: Neuroprotective activity in C57BL/6 mouse model of 3-NP-induced intoxication assessed as reduction in truncal dystonia at 20 mg/kg, ip measured after 5 days relative to control; format: functional; set-up: scale not given: the % may be the effect or the level left; details: time 5 day, in the assay text read “overall motor score” for “truncal dystonia”
In short: (§4)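 C57BL/6 mice, 12 weeks old, n = 7 per group. 3-NP given i.p. twice daily, 10 h apart: 4 × 20, 4 × 40, 2 × 60 mg/kg (cumulative 360 mg/kg over 5 days). Compound 20 mg/kg i.p. in 13% hydroxypropyl-β-cyclodextrin with 2% Tween-80, given just before each morning 3-NP dose. Weight and motor scoring done before injections, last one 3 h after final 3-NP dose. Rotarod latency to fall read after the 360 mg/kg cumulative dose.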

Mus musculus [15] = assay: Neuroprotective activity in C57BL/6 mouse model of 3-NP-induced intoxication assessed as improvement in latency to fall at 20 mg/kg, ip by rotarod test relative to control; format: functional; in short: as §4
Mus musculus [16] = assay: Antioxidant activity in C57BL/6 mouse model of 3-NP-induced oxidative stress assessed as increase in SOD2 mRNA expression at 20 mg/kg, ip by qRT-PCR method; format: functional, organism-based; in short: as §4
Mus musculus [17] = assay: Immunosuppressive activity in MOG (35 to 55 residues)/pertussis toxin-induced experimental autoimmune encephalomyelitis C57BL/6 mouse model assessed as reduction in clinical scores at 20 mg/kg, ip starting from 20 days post disease progression and administered for 2 weeks; format: functional, organism-based
[18] = Hydrolytic stability of the compound in mouse serum assessed as parent compound remaining measured after 1 hr; format: ADME, cell-free; details: read-out: Stability; in short: as §3
Mus musculus [19] = assay: Neuroprotective activity in C57BL/6 mouse model of 3-NP-induced intoxication assessed as effect on body weight at 20 mg/kg, ip measured after 5 days (91.4 %); format: functional; details: time 5 day; in short: as §4
SH-SY5Y [20] = assay: Neuroprotective activity against H2O2-induced oxidative stress in human SH-SY5Y cells assessed as increase in cell viability at 100 uM pretreated with H2O2 for 10 mins followed by compound treatment and measured after 24 hrs by MTT assay relative to control; format: functional

Compound	NOAEL [1] [µM]	LC50 at 96 h [2] [µM]	LOAEL [3] [µM]	Activity (SH-SY5Y [6])	Activity (RAW264.7 [8])	also measured
CC(C)[Si](Oc1cc(/C=C/c2ccc(O[C@H]3O[C@@H](CO)[C@H](O)[C@@H](O)[C@@H]3O)cc2)cc(O[Si](C(C)C)(C(C)C)C(C)C)c1)(C(C)C)C(C)C	1000	> 1000	1000	–	–	–
CC(C)[Si](Oc1ccc(/C=C/c2cc(O[C@@H]3O[C@H](CO)[C@@H](O)[C@H](O)[C@H]3O)cc(O[Si](C(C)C)(C(C)C)C(C)C)c2)cc1)(C(C)C)C(C)C	1000	> 1000	1000	–	–	remaining at 72 h [4]: > 80%; remaining at 72 h [5]: > 80%
CCCCCCCC(=O)OC[C@H]1O[C@@H](Oc2cc(/C=C/c3ccc(O[Si](C(C)C)(C(C)C)C(C)C)cc3)cc(O[Si](C(C)C)(C(C)C)C(C)C)c2)[C@H](O)[C@@H](O)[C@@H]1O	100	407	1000	–	–	–
CC(C)(C)[Si](C)(C)Oc1cc(O)cc(/C=C/c2ccc(O)cc2)c1	–	–	–	Active	–	Activity (SH-SY5Y [7]): > 50%
CC(C)[Si](Oc1cc(O)cc(/C=C/c2ccc(O)cc2)c1)(C(C)C)C(C)C	–	–	–	Active	–	Activity (SH-SY5Y [7]): > 50%
CCCC(=O)Oc1ccc(/C=C/c2cc(O[Si](CC)(CC)CC)cc(O[Si](CC)(CC)CC)c2)cc1	100	407	1000	–	–	–
CC[Si](CC)(CC)Oc1ccc(/C=C/c2cc(O)cc(O)c2)cc1	–	–	–	–	Active	–
CC[Si](CC)(CC)Oc1cc(O)cc(/C=C/c2ccc(O)cc2)c1	–	–	–	–	Active	–
Oc1ccc(/C=C/c2cc(O)cc(O)c2)cc1 [RESVERATROL]	1000	> 1000	> 1000	–	–	Activity (Danio rerio): Active; solubility [9]: 50 µg/mL (≈ 219 µM)
CC(C)[Si](Oc1ccc(/C=C/c2cc(O)cc(O[Si](C(C)C)(C(C)C)C(C)C)c2)cc1)(C(C)C)C(C)C	> 1000	> 1000	1000	Active	Active	Activity (RAW264.7 [10]): Active
CC(C)(C)[Si](C)(C)Oc1cc(/C=C/c2ccc(O)cc2)cc(O[Si](C)(C)C(C)(C)C)c1	–	–	–	Active	Active	–
CC[Si](CC)(CC)Oc1cc(/C=C/c2ccc(O)cc2)cc(O[Si](CC)(CC)CC)c1	100	475	1000	–	Active	inhibition (RAW264.7 [11]): Active; Activity (Danio rerio): Active
CCCCCCCC(=O)OC[C@@H]1O[C@H](Oc2ccc(/C=C/c3cc(O[Si](C(C)C)(C(C)C)C(C)C)cc(O[Si](C(C)C)(C(C)C)C(C)C)c3)cc2)[C@@H](O)[C@H](O)[C@H]1O	100	407	1000	–	–	remaining at 24 h [12]: 15%; Activity (Mus musculus [13]): Active; Activity (Mus musculus [14]): 26.5%; Activity (Mus musculus [15]): 10%; Activity (Mus musculus [16]): Active; Activity (Danio rerio): Active; remaining at 72 h [4]: > 80%; Activity (Mus musculus [17]): Active; remaining at 72 h [5]: > 80%; remaining at 1 h [18]: 75%; Activity (Mus musculus [19]): 94.8%
CC(C)[Si](Oc1ccc(/C=C/c2cc(O)cc(O)c2)cc1)(C(C)C)C(C)C	–	–	–	Active	–	Activity (SH-SY5Y [7]): > 50%
CC(C)[Si](Oc1cc(/C=C/c2ccc(O)cc2)cc(O[Si](C(C)C)(C(C)C)C(C)C)c1)(C(C)C)C(C)C	–	–	–	Active	–	Activity (RAW264.7 [10]): Active; Activity (SH-SY5Y [20]): 100%; Activity (Danio rerio): Active; remaining at 72 h [4]: > 80%; remaining at 72 h [5]: > 80%
CC[Si](CC)(CC)Oc1ccc(/C=C/c2cc(O)cc(O[Si](CC)(CC)CC)c2)cc1	100	380	1000	Active	Active	Activity (Danio rerio): Active
CCNC(=O)Oc1ccc(/C=C/c2cc(O[Si](C(C)C)(C(C)C)C(C)C)cc(O[Si](C(C)C)(C(C)C)C(C)C)c2)cc1	1000	–	1000	–	–	–
CCCCCCCC(=O)OC[C@H]1O[C@@H](Oc2cc(O)cc(/C=C/c3ccc(O)cc3)c2)[C@H](O)[C@@H](O)[C@@H]1O	1	–	10	–	Active	–
CC(C)(C)[Si](C)(C)Oc1ccc(/C=C/c2cc(O)cc(O[Si](C)(C)C(C)(C)C)c2)cc1	–	–	–	Active	Active	–
